Results as given in ChEMBL document CHEMBL4190388, “Discovery and Optimization of Indolyl-Containing 4-Hydroxy-2-Pyridone Type II DNA Topoisomerase Inhibitors Active against Multidrug Resistant Gram-negative Bacteria” (J Med Chem, 2018).
Values after ≈ are worked out from the molar mass of the structure shown. Blank lines part the entries; values can stand above or below the compound they belong to.

Assays:
[1] = Inhibition of His tagged Escherichia coli ATCC 25922 DNA gyrase A expressed in Escherichia coli BL21 (DE3) pLysS cells assessed as reduction in enzyme-mediated supercoiling of relaxed plasmid DNA pNO1 after 30 mins in presence of biotinylated TFO1 by fluorescence assay
Escherichia coli [2] = test: Bactericidal activity against wild type Escherichia coli ATCC 25922 assessed as reduction of bacterial load after 24 hrs by time kill assay; format: functional, organism-based
Acinetobacter baumannii [3] = test: Bactericidal activity against wild type Acinetobacter baumannii ATCC BAA-747 assessed as reduction of bacterial load after 24 hrs by time kill assay; format: functional, organism-based
Escherichia coli [4] = test: Antibacterial activity against fluoroquinolone resistant Escherichia coli SKM18 by CLSI M100-S17 protocol based method; format: functional
Escherichia coli [5] = test: Antibacterial activity against wild type Escherichia coli ATCC 25922 by CLSI M100-S17 protocol based method; format: functional
Escherichia coli [6] = test: Antibacterial activity against quinolone resistance Escherichia coli isolate ELZ4251 harboring gyrA/parC mutant by CLSI M100-S17 protocol based method; format: functional
Acinetobacter baumannii [7] = test: Antibacterial activity against wild type Acinetobacter baumannii ATCC BAA-747 by CLSI M100-S17 protocol based method; format: functional
Acinetobacter baumannii [8] = test: Antibacterial activity against fluoroquinolone resistant Acinetobacter baumannii isolate MMX2240 by CLSI M100-S17 protocol based method; format: functional
Klebsiella pneumoniae = test: Antibacterial activity against wild type Klebsiella pneumoniae ATCC 35657 by CLSI M100-S17 protocol based method; format: functional
Escherichia coli [9] = test: Antibacterial activity against wild type Escherichia coli ATCC 25922 in presence of HSA by CLSI M100-S17 protocol based method; format: functional
Escherichia coli [10] = test: Selectivity ratio of MIC for wild type Escherichia coli ATCC 25922 in presence of HSA to MIC for wild type Escherichia coli ATCC 25922; format: functional
[11] = Fraction unbound in mouse plasma at 1 uM by equilibrium dialysis method; format: ADME, cell-free
Escherichia coli [12] = test: Antibacterial activity against Escherichia coli infected in cyclophosphamide treated neutropenic CD1 mouse septicemia model assessed as mouse survival at 20 mg/kg, iv dosed at 1 hr post infection followed by redosing at 5 hrs post infection measured at 96 hrs post infection relative to control; format: functional
In short: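 Female CD-1 mice were made neutropenic with cyclophosphamide ip, 150 mg/kg on day −4 and 100 mg/kg on day −1. […] Compound was given iv in 3% DMSO/saline at 1 and 5 h postinfection, n = 6 per group. Percent survival was scored at 96 h postinfection.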

Escherichia coli [13] = test: Antibacterial activity against quinolone resistant Escherichia coli by broth microdilution method; format: functional; details: Escherichia coli
In short: (§1)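 MICs were determined by CLSI broth methods, except that organisms were grown in brain–heart–infusion medium. The panel comprised wild-type and resistant E. coli and A. baumannii strains, including 12 strains whose details are given by reference.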

Escherichia coli [14] = test: Antibacterial activity against wild type Escherichia coli by broth microdilution method; format: functional; in short: as §1
Escherichia coli [15] = test: Antibacterial activity against beta-lactam resistant Escherichia coli by broth microdilution method; format: functional; details: Escherichia coli; in short: as §1
Escherichia coli [16] = test: Antibacterial activity against aminoglycoside resistant Escherichia coli by broth microdilution method; format: functional; details: Escherichia coli; in short: as §1
Escherichia coli [17] = test: Antibacterial activity against multidrug resistant Escherichia coli by broth microdilution method; format: functional; details: Escherichia coli; in short: as §1
Acinetobacter baumannii [18] = test: Antibacterial activity against wild type Acinetobacter baumannii by broth microdilution method; format: functional; in short: as §1
Acinetobacter baumannii [19] = test: Antibacterial activity against aminoglycoside resistant Acinetobacter baumannii by broth microdilution method; format: functional; details: Acinetobacter baumannii; in short: as §1
Acinetobacter baumannii [20] = test: Antibacterial activity against quinolone resistant Acinetobacter baumannii by broth microdilution method; format: functional; details: Acinetobacter baumannii; in short: as §1
Acinetobacter baumannii [21] = test: Antibacterial activity against beta-lactam resistant Acinetobacter baumannii by broth microdilution method; format: functional; details: Acinetobacter baumannii; in short: as §1
Acinetobacter baumannii [22] = test: Antibacterial activity against carbapenem resistant Acinetobacter baumannii by broth microdilution method; format: functional; details: Acinetobacter baumannii; in short: as §1
Acinetobacter baumannii [23] = test: Antibacterial activity against multidrug resistant Acinetobacter baumannii by broth microdilution method; format: functional; details: Acinetobacter baumannii; in short: as §1

IC50 [1]: 190 nM
SMILES: O=C(O)c1cn(C2CC2)c2cc(N3CCNCC3)c(F)cc2c1=O [CIPROFLOXACIN]
Activity (Escherichia coli [2]): Dose-dependent effect | Activity (Acinetobacter baumannii [3]): Dose-dependent effect

SMILES: Cn1c(CN2CCCC2)cc2cc3c(cc21)OCCc1c-3[nH]c(=O)c(C(=O)O)c1O
MIC (Escherichia coli [4]): 1 µg/mL (≈ 2.44 µM) | MIC (Escherichia coli [5]): 2 µg/mL (≈ 4.88 µM) | MIC (Escherichia coli [6]): 3.1 µg/mL (≈ 7.57 µM) | MIC (Acinetobacter baumannii [7]): 3.9 µg/mL (≈ 9.53 µM) | MIC (Acinetobacter baumannii [8]): 7.8 µg/mL (≈ 19.1 µM) | MIC (Klebsiella pneumoniae): 2 µg/mL (≈ 4.88 µM) | MIC (Escherichia coli [9]): 3.9 µg/mL | Ratio (Escherichia coli [10]): 2 - 4 | Fu [11]: 0.18 | survival at 20 mg/kg (Escherichia coli [12]): 83% | MIC50 (Escherichia coli [13]): 0.5 µg/mL (≈ 1.22 µM) | MIC90 (Escherichia coli [13]): 1 µg/mL (≈ 2.44 µM) | MIC (Escherichia coli [13]; read-out: MIC): 0.25 to 1 µg/mL (≈ 0.611 to 2.44 µM) | MIC50 (Escherichia coli [14]): 0.5 µg/mL (≈ 1.22 µM) | MIC90 (Escherichia coli [14]): 1 µg/mL (≈ 2.44 µM) | MIC50 (Escherichia coli [15]): 0.5 µg/mL (≈ 1.22 µM) | MIC90 (Escherichia coli [15]): 1 µg/mL (≈ 2.44 µM) | MIC (Escherichia coli [15]; read-out: MIC): 0.25 to 1 µg/mL (≈ 0.611 to 2.44 µM) | MIC50 (Escherichia coli [16]): 0.5 µg/mL (≈ 1.22 µM) | MIC90 (Escherichia coli [16]): 1 µg/mL (≈ 2.44 µM) | MIC (Escherichia coli [16]; read-out: MIC): 0.25 to 1 µg/mL (≈ 0.611 to 2.44 µM) | MIC50 (Escherichia coli [17]): 0.5 µg/mL (≈ 1.22 µM) | MIC90 (Escherichia coli [17]): 1 µg/mL (≈ 2.44 µM) | MIC (Escherichia coli [17]; read-out: MIC): 0.25 to 1 µg/mL (≈ 0.611 to 2.44 µM) | MIC50 (Acinetobacter baumannii [18]): 2 µg/mL (≈ 4.88 µM) | MIC90 (Acinetobacter baumannii [18]): 8 µg/mL (≈ 19.5 µM) | MIC50 (Acinetobacter baumannii [19]): 2 µg/mL (≈ 4.88 µM) | MIC90 (Acinetobacter baumannii [19]): 8 µg/mL (≈ 19.5 µM) | MIC (Acinetobacter baumannii [19]; read-out: MIC): 0.12 to 16 µg/mL (≈ 0.293 to 39.1 µM) | MIC50 (Acinetobacter baumannii [20]): 2 µg/mL (≈ 4.88 µM) | MIC90 (Acinetobacter baumannii [20]): 8 µg/mL (≈ 19.5 µM) | MIC (Acinetobacter baumannii [20]; read-out: MIC): 0.12 to 16 µg/mL (≈ 0.293 to 39.1 µM) | MIC50 (Acinetobacter baumannii [21]): 2 µg/mL (≈ 4.88 µM) | MIC90 (Acinetobacter baumannii [21]): 8 µg/mL (≈ 19.5 µM) | MIC (Acinetobacter baumannii [21]; read-out: MIC): 0.12 to 16 µg/mL (≈ 0.293 to 39.1 µM) | MIC50 (Acinetobacter baumannii [22]): 2 µg/mL (≈ 4.88 µM) | MIC90 (Acinetobacter baumannii [22]): 8 µg/mL (≈ 19.5 µM) | MIC (Acinetobacter baumannii [22]; read-out: MIC): 0.12 to 16 µg/mL (≈ 0.293 to 39.1 µM) | MIC50 (Acinetobacter baumannii [23]): 2 µg/mL (≈ 4.88 µM) | MIC90 (Acinetobacter baumannii [23]): 8 µg/mL (≈ 19.5 µM) | MIC (Acinetobacter baumannii [23]; read-out: MIC): 0.12 to 16 µg/mL (≈ 0.293 to 39.1 µM)
